Here are results for eight compounds from ChEMBL document CHEMBL3351391, “Bioactive dihydronaphthoquinone derivatives from Fusarium solani” (J Nat Prod, 2014).

The subject of experiment [1] is HeLa. The experiment is described as follows: Cytotoxicity against human HeLa cells assessed as reduction in cell viability in presence of 10 mM NAC after 48 hrs by WST8 assay. It is filed as functional, cell-based. The method, boiled down:
(§1)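 HeLa cells were exposed to 0–30 μM agent for 48 h, with or without 10 mM N-acetylcysteine as ROS scavenger. Viability was then read by WST-8 (tetrazolium reduction, absorbance 450 nm). Data are mean ± SD, n = 3.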
A general note: Tetrazolium dyes change colour on reduction, which living cells bring about.

The test system of experiment [2] is HeLa. The experiment is described as follows: Induction of ROS generation in human HeLa cells at 10 to 60 uM after 3 hrs by CM-H2DCFDA dye based assay. It is filed as functional, cell-based.
Experiment [3] can be described thus: Cytotoxicity against human HCT116 cells after 48 hrs by WST8 assay. The conditions noted are these: HCT-116, 48 h. It is filed as functional, cell-based. The method, boiled down:
(§2)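 WST-8 viability after 48 h exposure to a concentration series. Plating was 1 × 10^4 or 5 × 10^3 cells per well. HeLa and HuH-7 were grown in DMEM and HCT116 in RPMI 1640, each with 10% FBS. HUVEC were grown in endothelial cell growth medium. Kit reagent was added for 30–180 min at 37 °C, then absorbance was read at 450 nm. Doxorubicin was the positive control.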

Experiment [4] in a line: Cytotoxicity against human HuH7 cells after 48 hrs by WST8 assay. As to conditions: Huh-7, 48 h. It counts as functional, cell-based. The method, boiled down:
as §2

Experiment [5] deals with HeLa. The experiment is described as follows: Cytotoxicity against human HeLa cells after 48 hrs by WST8 assay. It is filed as functional, cell-based. An outline of the steps: as §2
Experiment [6] deals with HUVEC. The experiment is described as follows: Cytotoxicity against HUVEC cells after 48 hrs by WST8 assay. It counts as functional, cell-based. As to conditions: Homo sapiens. The method, boiled down: as §2
The subject of experiment [7] is HeLa. As to the kind of experiment: Cytotoxicity against human HeLa cells assessed as reduction in cell viability at 10 to 30 uM in presence of 10 mM NAC after 48 hrs by WST8 assay. It is filed as functional, cell-based. The method, boiled down:
as §1

For experiment [8], the system named is HeLa. The experiment is described as follows: Induction of ROS generation in human HeLa cells at 1 uM after 3 hrs by CM-H2DCFDA dye based assay. It counts as functional, cell-based. The method, boiled down:
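HeLa cells were treated with agent over 0–10 μM; the methods give 1 h and the figure legend gives 3 h. Cells were then loaded with 10 μM CM-H2DCFDA for 20 min at 37 °C and washed. DCF fluorescence was read on a plate reader at ex 490/em 535 nm, n = 3.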

In experiment [9] the test system is HeLa. As to the kind of experiment: Induction of apoptosis in human HeLa cells assessed as DNA fragmentation at 4 uM after 48 hrs by TUNEL assay. It is filed as functional, cell-based. An outline of the steps: (§3)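 HeLa cells were plated at 2.5 × 10^4 per chamber-slide well and exposed for 48 h at 37 °C. Doses were 4.0 μM test agent or 0.2 μM doxorubicin (positive control). DNA fragmentation was detected by TUNEL (ApopTag Red) under fluorescence microscopy. Apoptotic cells were counted among ≥200 cells per condition, as mean ± SD of three independent experiments.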

Experiment [10] deals with HeLa. The experiment is described as follows: Induction of cell death in human HeLa cells at 10 uM after 1 hr.
In experiment [11] the test system is HeLa. As to the kind of experiment: Induction of apoptosis in human HeLa cells assessed as DNA fragmentation at 0.2 uM after 48 hrs by TUNEL assay. It is filed as functional, cell-based. An outline of the steps: as §3

What is called IC50 is the midpoint of a concentration-inhibition curve. High values mean weaker potency, low ones greater potency.

SMILES strings stand for the structures. The source made the active and inactive calls. No cut-off for these calls is given here.

As to `CC/C(=C(\c1ccccc1)c1ccc(OCCN(C)C)cc1)c1ccccc1`, in experiment [1], the outcome was Active.

In the case of `CC1=CC(=O)c2ccccc2C1=O`, the outcome in experiment [2] was Active.

For `COC1=CC(=O)c2c(O)c(C)c(CC(C)=O)c(O)c2C1=O` [JAVANICIN], the half-inhibitory concentration (IC50) is 5.5 µM in experiment [3], 6.7 µM in experiment [4], 9 µM in experiment [5] and 2.3 µM in experiment [6].

On to `CC(=O)Cc1c(C)c(O)c2c(c1O)C(=O)CCC2=O`, for which the concentration for half-maximal inhibition (IC50) in experiment [3] was 1.1 µM; in experiment [4] it was 1.9 µM; in [5] it was 4 µM; in [6], 1.8 µM. Further, in experiment [7], the outcome was inactive. For the same compound, the outcome in [8], in experiment [9] and in experiment [10] was Active.

Regarding `COc1cc(O)c2c(c1O)C(=O)[C@@H](CC(C)=O)[C@H](C)C2=O`, the half-maximal inhibitory concentration (IC50) in [3] came to 15.4 µM; in experiment [4], 10.8 µM; in experiment [5], 7.9 µM; in experiment [6], 7.7 µM.

For the compound `COc1cccc2c1C(=O)c1c(O)c3c(c(O)c1C2=O)C[C@@](O)(C(=O)CO)C[C@@H]3O[C@H]1C[C@H](N)[C@H](O)[C@H](C)O1` [DOXORUBICIN], the IC50 was 0.25 µM in experiment [3], 0.22 µM in experiment [4], 0.22 µM in [5] and 0.4 µM in [6]. Besides, the outcome in experiment [11] was Active.

In the case of `CC(=O)Cc1c(C)c(O)c2c(c1O)C(=O)CCC2O` (stereo unspecified), the IC50 is greater than 30 µM in [3], greater than 30 µM in experiment [4], greater than 30 µM in experiment [5] and 5.8 µM in experiment [6].

`COc1cc(O)c2c(c1O)[C@H](O)[C@@H]1C[C@](C)(O)OC[C@@H]1C2=O`: the IC50 in experiment [3] was greater than 30 µM; in experiment [4], 27 µM; in [5], greater than 30 µM; in experiment [6], 13.1 µM.
